ChEMBL document CHEMBL2331336, “Discovery and structure-activity relationship of 1,3-cyclohexyl amide derivatives as novel mGluR5 negative allosteric modulators” (Bioorg Med Chem Lett, 2013)
≈ marks a conversion by molar mass, not a printed value. Calls of active or inactive are those of the source. The rule behind the calls is not given here.

How the values were obtained:
[1] = biological target: T1, Metabotropic glutamate receptor 5 (Homo sapiens, UniProt P41594); assay: Antagonist activity at human mGluR5 expressed in HEK293 cells assessed as inhibition of Ca2+ mobilization by FLIPR assay; assay type: functional, cell-based
T1 sequence (P41594 whole entry): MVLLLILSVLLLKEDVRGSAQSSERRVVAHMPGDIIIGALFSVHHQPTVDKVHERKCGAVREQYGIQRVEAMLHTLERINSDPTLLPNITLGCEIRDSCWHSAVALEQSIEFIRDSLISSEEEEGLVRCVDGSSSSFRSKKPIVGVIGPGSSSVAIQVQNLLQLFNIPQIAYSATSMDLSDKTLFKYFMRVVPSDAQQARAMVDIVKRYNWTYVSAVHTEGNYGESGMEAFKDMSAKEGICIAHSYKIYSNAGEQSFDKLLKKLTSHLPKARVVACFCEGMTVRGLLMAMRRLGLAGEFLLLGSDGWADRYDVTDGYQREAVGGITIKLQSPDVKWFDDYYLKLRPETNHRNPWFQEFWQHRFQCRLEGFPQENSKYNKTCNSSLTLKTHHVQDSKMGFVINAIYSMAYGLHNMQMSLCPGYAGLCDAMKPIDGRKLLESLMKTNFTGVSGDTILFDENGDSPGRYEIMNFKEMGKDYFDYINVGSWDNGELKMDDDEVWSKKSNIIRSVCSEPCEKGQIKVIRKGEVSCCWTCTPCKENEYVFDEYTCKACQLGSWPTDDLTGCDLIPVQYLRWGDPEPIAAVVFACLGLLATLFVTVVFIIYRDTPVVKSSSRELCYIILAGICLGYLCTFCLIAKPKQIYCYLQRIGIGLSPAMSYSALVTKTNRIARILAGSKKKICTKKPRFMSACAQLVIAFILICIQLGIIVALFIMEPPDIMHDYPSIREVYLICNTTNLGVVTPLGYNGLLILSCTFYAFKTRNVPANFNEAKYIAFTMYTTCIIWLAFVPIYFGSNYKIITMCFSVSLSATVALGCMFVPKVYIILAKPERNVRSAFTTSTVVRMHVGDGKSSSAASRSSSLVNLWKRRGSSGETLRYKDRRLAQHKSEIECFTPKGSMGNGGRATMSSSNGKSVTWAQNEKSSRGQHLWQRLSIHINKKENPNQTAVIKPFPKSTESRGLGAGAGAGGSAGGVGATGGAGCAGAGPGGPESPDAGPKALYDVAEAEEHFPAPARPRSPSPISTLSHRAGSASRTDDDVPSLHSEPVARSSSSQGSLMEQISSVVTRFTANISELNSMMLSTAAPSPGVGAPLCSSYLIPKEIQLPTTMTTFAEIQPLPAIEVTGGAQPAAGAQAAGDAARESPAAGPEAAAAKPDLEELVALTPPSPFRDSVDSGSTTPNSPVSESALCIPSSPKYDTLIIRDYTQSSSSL

[2] = biological target: T1, Metabotropic glutamate receptor 5; assay: Displacement of [3H]-ABP688 from human mGluR5 expressed in HEK293 cells after 60 mins by scintillation counting; assay type: cell-based
Mus musculus = assay: Anxiolytic-like activity in mouse at 30 mg/kg, sc measured after 1 hr by marble burying test; assay type: functional, organism-based; design: dose 30 mg/kg
How it was run: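 Male CD-1 mice, n = 12 per group, given 3, 10 or 30 mg/kg sc in 20% HPβCD (5 mL/kg); buspirone 10 mg/kg sc in water as positive control. Mice were placed singly in cages for a 30 min session, and marbles buried out of 20 were counted. One-way ANOVA with Dunnett's test.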

[3] = Ratio of fraction unbound in brain to plasma of CD-1 mouse brain at 10 mg/kg, sc at 1 hr; assay type: ADME, organism-based; design: dose 10 mg/kg, route subcutaneous; conditions: in vivo
How it was run: (§1)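 CD-1 mice (n = 2), 10 mg/kg SC in 20% hydroxypropyl-β-cyclodextrin in water. Brain and plasma sampled at 1 h; averages reported. Quantification limits were 2 ng/g for brain and 2 ng/mL for plasma. Kupp is the ratio of unbound brain to unbound plasma concentration.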

[4] = Ratio of drug uptake in brain to plasma of CD-1 mouse at 10 mg/kg, po at 1 hr; assay type: ADME, organism-based; design: dose 10 mg/kg, route oral; conditions: read-out: BPR
[5] = Plasma concentration in CD-1 mouse at 10 mg/kg, po at 1 hr; assay type: ADME, organism-based; design: dose 10 mg/kg, route oral
[6] = Drug uptake in CD-1 mouse brain at 10 mg/kg, po at 1 hr; assay type: ADME, organism-based; design: dose 10 mg/kg, route oral; conditions: read-out: Drug uptake
[7] = Ratio of drug uptake in brain to plasma of CD-1 mouse at 10 mg/kg, sc at 1 hr; assay type: ADME, organism-based; design: dose 10 mg/kg, route subcutaneous; conditions: read-out: BPR; how it was run: as §1
[8] = Drug uptake in CD-1 mouse brain at 10 mg/kg, sc at 1 hr; assay type: ADME, organism-based; design: dose 10 mg/kg, route subcutaneous; conditions: read-out: Drug uptake; how it was run: as §1
[9] = Plasma concentration in CD-1 mouse at 10 mg/kg, sc at 1 hr; assay type: ADME, organism-based; design: dose 10 mg/kg, route subcutaneous; how it was run: as §1
Plasma = assay: Fraction unbound in mouse plasma; assay type: ADME, cell-free
[10] = Fraction unbound in mouse brain; assay type: ADME, tissue-based
Liver microsomes [11] = assay: Intrinsic clearance in rat liver microsomes; assay type: ADME, Microsome
Liver = assay: Intrinsic clearance in mouse liver microsomes; assay type: ADME, Microsome
Liver microsomes [12] = assay: Intrinsic clearance in human liver microsomes; assay type: ADME, Microsome; design: unit not given here
[13] = biological target: T2, Metabotropic glutamate receptor 1 (Rattus norvegicus, UniProt P23385); assay: Agonist activity at rat mGluR1 expressed in HEK293 cells assessed as Ca2+ mobilization by FLIPR assay; assay type: functional, cell-based
T2 sequence (P23385 whole entry): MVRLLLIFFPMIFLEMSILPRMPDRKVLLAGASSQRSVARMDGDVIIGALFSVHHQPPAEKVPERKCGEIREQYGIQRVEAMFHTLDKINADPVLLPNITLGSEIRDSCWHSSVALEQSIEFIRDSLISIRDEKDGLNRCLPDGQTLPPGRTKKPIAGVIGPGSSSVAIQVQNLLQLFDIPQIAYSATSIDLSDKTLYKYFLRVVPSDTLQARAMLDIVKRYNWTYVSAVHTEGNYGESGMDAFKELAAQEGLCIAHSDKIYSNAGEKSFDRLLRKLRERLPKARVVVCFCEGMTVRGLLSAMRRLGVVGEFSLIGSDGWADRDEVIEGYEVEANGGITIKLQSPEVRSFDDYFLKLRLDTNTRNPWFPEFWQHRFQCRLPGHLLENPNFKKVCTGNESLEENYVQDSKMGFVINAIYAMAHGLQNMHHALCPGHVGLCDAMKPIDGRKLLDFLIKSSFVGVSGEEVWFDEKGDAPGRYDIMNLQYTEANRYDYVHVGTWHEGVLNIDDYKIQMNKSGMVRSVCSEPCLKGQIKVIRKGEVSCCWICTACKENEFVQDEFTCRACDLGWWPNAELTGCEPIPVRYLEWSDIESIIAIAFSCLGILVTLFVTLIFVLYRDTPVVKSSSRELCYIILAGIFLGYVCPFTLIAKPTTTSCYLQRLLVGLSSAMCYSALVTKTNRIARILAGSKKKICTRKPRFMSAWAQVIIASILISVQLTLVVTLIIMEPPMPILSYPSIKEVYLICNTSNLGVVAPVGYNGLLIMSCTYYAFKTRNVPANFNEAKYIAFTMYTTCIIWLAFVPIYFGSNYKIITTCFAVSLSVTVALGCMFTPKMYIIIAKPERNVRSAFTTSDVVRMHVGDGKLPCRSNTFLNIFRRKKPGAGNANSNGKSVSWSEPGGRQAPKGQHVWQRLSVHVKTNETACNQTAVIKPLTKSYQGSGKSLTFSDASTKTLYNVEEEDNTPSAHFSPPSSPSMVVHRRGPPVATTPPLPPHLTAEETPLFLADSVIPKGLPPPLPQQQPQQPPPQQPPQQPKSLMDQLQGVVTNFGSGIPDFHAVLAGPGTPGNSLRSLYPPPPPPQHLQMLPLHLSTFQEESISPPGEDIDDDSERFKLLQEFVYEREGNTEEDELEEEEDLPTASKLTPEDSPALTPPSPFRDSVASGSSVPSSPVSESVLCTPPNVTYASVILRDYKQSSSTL
How it was run: (§2)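 Rat mGluR1 stably in HEK293 cells (1.5% calf serum medium), seeded 24 h earlier, Fluo-4 loaded 1 h at 37 °C in HBSS/HEPES pH 7.4 with probenecid. Curves fitted with Hill equation.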

[14] = biological target: T2, Metabotropic glutamate receptor 1; assay: Antagonist activity at rat mGluR1 expressed in HEK293 cells assessed as inhibition of Ca2+ mobilization by FLIPR assay; assay type: functional, cell-based; how it was run: as §2
[15] = Kinetic solubility of the compound in potassium phosphate buffer after 4 hrs; assay type: physicochemical; conditions: read-out: Kinetic_solubility
How it was run: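 Kinetic solubility: compound from 10 mM DMSO stock diluted into 25 mM potassium phosphate buffer and shaken 4 h. Supernatant analyzed by UPLC with PDA detection at 254 nm.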

[16] = Plasma protein binding in human; assay type: ADME, cell-free; conditions: read-out: PPB (converted)
[17] = Partition co-efficient, log D at pH 7.4 of the compound by shake flask method; assay type: physicochemical; conditions: buffer

Row | Compound | IC50 [1] [nM] | further results
1 | CN(C(=O)c1cccc(Cl)c1)C1CCCC(N(C)C(=O)c2cccc(Cl)c2)C1 (configuration not stated) | > 10000 | –
2 | CN(C(=O)c1cccc(Cl)c1)C1CCCC(NC(=O)c2cccc(Cl)c2)C1 (configuration not stated) | > 10000 | –
3 | O=C(NC1CCCC(NC(=O)c2cccc(Cl)c2)C1)c1cccc(F)c1 (racemic) | 86 | Ki [2]: 320 nM
4 | O=C(N[C@H]1CCC[C@H](NC(=O)c2cccc(Cl)c2)C1)c1ccc(F)cc1 (relative stereo) | 194 | Ki [2]: 492 nM
5 | COc1ccc(C(=O)N[C@H]2CCC[C@H](NC(=O)c3cccc(Cl)c3)C2)cc1 (relative stereo) | 266 | Ki [2]: 674 nM
6 | O=C(N[C@H]1CCC[C@H](NC(=O)c2cccc(Cl)c2)C1)c1cccc(F)c1 | 9600 | –
7 | Cc1cccc(C(=O)N[C@H]2CCC[C@]3(CN=C(c4cccc(Cl)c4)O3)C2)n1 | 23 | Activity (Mus musculus): Active; Ratio [3]: 1.1; Kp at 1 h [4]: 0.5; concentration at 1 h [5]: 17 nM; concentration at 1 h [6]: 9 nM; Kp at 1 h [7]: 0.8; concentration at 1 h [8]: 910 nM; concentration at 1 h [9]: 1180 nM; Cp(f) (Plasma): 0.2%; fraction unbound [10]: 0.003; Intrinsic clearance (Liver microsomes [11]): 48 mL/min; Intrinsic clearance (Liver): 12.5 mL/min; Intrinsic clearance (Liver microsomes [12]): 13; EC50 [13]: > 10000 nM; IC50 [14]: > 10000 nM
8 | O=C(NC1CCCC2(CN=C(c3cccc(Cl)c3)O2)C1)c1ccncc1 (mixture of isomers) | > 10000 | –
9 | O=C(Cc1ccccn1)N[C@H]1CCC[C@H](NC(=O)c2cccc(Cl)c2)C1 (relative stereo) | > 10000 | –
10 | N#Cc1cccc(C(=O)N[C@@H]2CCC[C@@H](NC(=O)c3ccccn3)C2)c1 | 231 | solubility kinetic at 4 h [15]: 240 µM (≈ 83.6 µg/mL); Intrinsic clearance (Liver microsomes [11]): 8.3 mL/min; fraction unbound [16]: 0.157; Intrinsic clearance (Liver): 1.8 mL/min; Intrinsic clearance (Liver microsomes [12]): 0.5; EC50 [13]: > 10000 nM; IC50 [14]: > 10000 nM; Ki [2]: 1270 nM
11 | Cc1cccc(C(=O)N[C@@H]2CCC[C@@]3(CN=C(c4cccc(Cl)c4)O3)C2)n1 | 5230 | –
12 | Cc1cccc(C(=O)N[C@@H]2CCC[C@@]3(CN=C(c4cccc(Cl)c4)O3)C2)n1 (relative stereo) | 72 | –
13 | O=C(NC1CCCC2(CN=C(c3cccc(Cl)c3)O2)C1)c1ccccn1 (mixture of isomers) | 647 | Ki [2]: 30 nM
14 | CN(C)c1ccc(C(=O)N[C@H]2CCC[C@H](NC(=O)c3cccc(Cl)c3)C2)cc1 | 473 | –
15 | N#Cc1cccnc1C(=O)NC1CCCC(NC(=O)c2cccc(Cl)c2)C1 (mixture of isomers) | 671 | Ki [2]: 1250 nM
16 | O=C(NC1CCCC(NC(=O)c2cccc(Cl)c2)C1)c1cccc(Cl)c1 (mixture of isomers) | 139 | –
17 | O=C(N[C@@H]1CCC[C@@]2(CN=C(c3cccc(Cl)c3)O2)C1)c1ccccn1 | 2910 | –
18 | O=C(NC1CCCC2(CN=C(c3cccc(Cl)c3)O2)C1)c1cccnc1 (mixture of isomers) | > 10000 | –
19 | O=C(N[C@H]1CCC[C@H](C(=O)Nc2cccc(Cl)c2)C1)c1ccccn1 | 468 | –
20 | O=C(N[C@H]1CCC[C@H](NC(=O)c2cnccn2)C1)c1cccc(Cl)c1 (relative stereo) | 1370 | –
21 | O=C(N[C@H]1CCC[C@H](NC(=O)c2cccc(Cl)c2)C1)c1ccncc1 (relative stereo) | 300 | Ki [2]: 445 nM
22 | CN(C)c1cccc(C(=O)N[C@H]2CCC[C@H](NC(=O)c3cccc(Cl)c3)C2)c1 (relative stereo) | > 10000 | –
23 | N#Cc1cccc(C(=O)N[C@@H]2CCC[C@H](NC(=O)c3ccccn3)C2)c1 (relative stereo) | > 10000 | –

Row | Compound | IC50 [1] [nM] | further results
24 | COc1cccc(C(=O)NC2CCCC(NC(=O)c3ccccn3)C2)c1 (mixture of isomers) | > 10000 | –
25 | O=C(N[C@H]1CCC[C@H](NC(=O)c2ncccn2)C1)c1cccc(Cl)c1 (relative stereo) | 425 | Ki [2]: 3790 nM
26 | O=C(N[C@H]1CCC[C@H](NC(=O)C2CCCCC2)C1)c1cccc(Cl)c1 (relative stereo) | 857 | –
27 | O=C(N[C@H]1CCC[C@H](NC(=O)c2cccc(Cl)c2)C1)c1cccnc1 (relative stereo) | 612 | –
28 | N#Cc1cccc(C(=O)N[C@H]2CCC[C@H](NC(=O)c3ccccn3)C2)c1 | > 10000 | –
29 | O=C(NC1CCCC(NC(=O)c2ccccn2)C1)c1cccc(Cl)c1 (racemic) | 314 | –
30 | O=C(N[C@@H]1CCC[C@@H](C(=O)Nc2ccccn2)C1)c1cccc(Cl)c1 | 5000 | –
31 | Cc1cccc(C(=O)N[C@H]2CCC[C@H](NC(=O)c3ccccn3)C2)c1 (relative stereo) | 1000 | –
32 | O=C(N[C@@H]1CCC[C@H](NC(=O)c2ccccn2)C1)c1cccc(Cl)c1 (relative stereo) | 1510 | –
33 | COc1cccc(C(=O)N[C@H]2CCC[C@H](NC(=O)c3cccc(Cl)c3)C2)c1 (relative stereo) | 789 | –
34 | O=C(N[C@H]1CCC[C@H](NC(=O)c2cccc(Cl)c2)C1)c1ccccc1 (relative stereo) | 228 | Ki [2]: 672 nM
35 | N#Cc1cccc(C(=O)NC2CCCC(NC(=O)c3ccccn3)C2)c1 (racemic) | 531 | Ki [2]: 1540 nM
36 | N#Cc1cccc(C(=O)N[C@@H]2CCC[C@@H](C(=O)Nc3ccccn3)C2)c1 | > 10000 | –
37 | O=C(N[C@H]1CCC[C@H](NC(=O)c2cccc(F)c2)C1)c1cccc(F)c1 | 593 | –
38 | O=C(N[C@H]1CCC[C@H](NC(=O)c2ccccc2F)C1)c1cccc(Cl)c1 (relative stereo) | 175 | Ki [2]: 760 nM
39 | Cc1cccc(C(=O)N[C@H]2CCC[C@H](NC(=O)c3cccc(Cl)c3)C2)n1 (racemic) | 290 | Ki [2]: 582 nM
40 | O=C(N[C@H]1CCC[C@H](NC(=O)c2ccccn2)C1)c1ccccn1 | 1150 | –
41 | O=C(N[C@H]1CCC[C@H](NC(=O)c2ccccn2)C1)c1cccc(Cl)c1 | > 10000 | –
42 | O=C(N[C@@H]1CCC[C@@H](NC(=O)c2cccc(Cl)c2)C1)c1cccc(F)c1 | 59 | logD [17]: > 5; solubility kinetic at 4 h [15]: 5.4 µM (≈ 2.02 µg/mL); Intrinsic clearance (Liver microsomes [11]): 9.4 mL/min; fraction unbound [16]: 0.039; Intrinsic clearance (Liver microsomes [12]): 0.8; EC50 [13]: > 10000 nM; IC50 [14]: 2100 nM; Ki [2]: 211 nM
43 | Cc1cccnc1C(=O)N[C@H]1CCC[C@H](NC(=O)c2cccc(Cl)c2)C1 (relative stereo) | 7840 | –
44 | Cc1cccc(C(=O)N[C@H]2CCC[C@@]3(CN=C(c4cccc(Cl)c4)O3)C2)n1 (relative stereo) | 1510 | –
45 | Cc1ccnc(C(=O)N[C@H]2CCC[C@H](NC(=O)c3cccc(Cl)c3)C2)c1 (relative stereo) | 3400 | –
